What was measured:
Mus musculus [1] = assay: Urinary Metabolic (3-(methylthio)acetaminophen) profile in the mouse 24 h after dose of 3 mmol/kg of the compound; assay type: ADME, organism-based, Urine; details: in vivo
Mus musculus [2] = assay: Urinary Metabolic (acetaminophen-3-mecapturate) profile in the mouse 24 hr after dose of 3 mmol/kg of the compound; assay type: ADME, organism-based, Urine; details: in vivo
Mus musculus [3] = assay: Urinary Metabolic (3-cysteinnylacetaminophen) profile in the mouse 24 hr after dose of 3 mmol/kg of the compound; assay type: ADME, organism-based, Urine; details: in vivo
Mus musculus [4] = assay: Urinary Metabolic (3-hydroxyacetaminophen) profile in the mouse 24 h after dose of 3 mmol/kg of the compound; assay type: ADME, organism-based, Urine; details: in vivo
Mus musculus [5] = assay: Time course of Distribution of Radioactivity in Mice Liver after 3 mmol/kg dose of the Compound after 3 h; assay type: ADME, organism-based; details: in vivo
Procedure, shortened: (§1)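 Groups of 12 mice given [acetyl-14C]-labelled drug ip, 3 mmol/kg (0.45 mCi/mmol), housed individually with urine/feces separation. Four killed at each of 1, 3 and 24 h by exsanguination. Tissues (~100 mg) digested in Soluene 350; blood digested and peroxide-bleached; feces freeze-dried, rehydrated, digested and bleached. Scintillation counting; nmol equiv/mg tissue or per mL blood/urine, means ± SE (N = 4).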

Mus musculus [6] = assay: Time course of Distribution of Radioactivity in Mice kidney after 3 mmol/kg dose of the Compound after 1 h; assay type: ADME, organism-based; details: in vivo; procedure, shortened: as §1
Mus musculus [7] = assay: Time course of Distribution of Radioactivity in Mice kidney after 3 mmol/kg dose of the Compound after 24 h; assay type: ADME, organism-based; details: in vivo; procedure, shortened: as §1
Mus musculus [8] = assay: Time course of Distribution of Radioactivity in Mice kidney after 3 mmol/kg dose of the Compound after 3 h; assay type: ADME, organism-based; details: in vivo; procedure, shortened: as §1
Mus musculus [9] = assay: Urinary Metabolic (3-methoxyacetaminophen) profile in the mouse 24 hr after dose of 3 mmol/kg of the compound; assay type: ADME, organism-based, Urine; details: in vivo
Mus musculus [10] = assay: Urinary Metabolic (Acetaminophen) profile in the mouse 24 h after dose of 3 mmol/kg of the compound; assay type: ADME, organism-based, Urine; details: in vivo
Mus musculus [11] = assay: Time course of Distribution of Radioactivity in Mice brain after 3 mmol/kg dose of the Compound after 1 h; assay type: ADME, organism-based; details: in vivo; procedure, shortened: as §1
Mus musculus [12] = assay: Time course of Distribution of Radioactivity in Mice brain after 3 mmol/kg dose of the Compound after 24 h; assay type: ADME, organism-based; details: in vivo; procedure, shortened: as §1
Mus musculus [13] = assay: Time course of Distribution of Radioactivity in Mice brain after 3 mmol/kg dose of the Compound after 3 h; assay type: ADME, organism-based; details: in vivo; procedure, shortened: as §1
Mus musculus [14] = assay: Time course of Distribution of Radioactivity in Mice feces after 3 mmol/kg dose of the Compound after 1 hr; assay type: ADME, organism-based; details: in vivo; procedure, shortened: as §1
Mus musculus [15] = assay: Time course of Distribution of Radioactivity in Mice feces after 3 mmol/kg dose of the Compound after 24 h; assay type: ADME, organism-based; details: in vivo; procedure, shortened: as §1
Mus musculus [16] = assay: Time course of Distribution of Radioactivity in Mice feces after 3 mmol/kg dose of the Compound after 3 h; assay type: ADME, organism-based; details: in vivo; procedure, shortened: as §1
Mus musculus [17] = assay: Time course of Distribution of Radioactivity in Mice intestine after 3 mmol/kg dose of the Compound after 24 h; assay type: ADME, organism-based; details: in vivo; procedure, shortened: as §1
Mus musculus [18] = assay: Time course of Distribution of Radioactivity in Mice intestine after 3 mmol/kg dose of the Compound after 3 h; assay type: ADME, organism-based; details: in vivo; procedure, shortened: as §1
Mus musculus [19] = assay: Time course of Distribution of Radioactivity in Mice intestine after 3 mmol/kg dose of the Compound after 1 h; assay type: ADME, organism-based; details: in vivo; procedure, shortened: as §1
Mus musculus [20] = assay: Time course of Distribution of Radioactivity in Mice lungs/heart after 3 mmol/kg dose of the Compound after 1 h; assay type: ADME, organism-based, Lung; details: in vivo; procedure, shortened: as §1
Mus musculus [21] = assay: Time course of Distribution of Radioactivity in Mice lungs/heart after 3 mmol/kg dose of the Compound after 24 h; assay type: ADME, organism-based, Lung; details: in vivo; procedure, shortened: as §1
Mus musculus [22] = assay: Time course of Distribution of Radioactivity in Mice lungs/heart after 3 mmol/kg dose of the Compound after 3 h; assay type: ADME, organism-based, Lung; details: in vivo; procedure, shortened: as §1
Mus musculus [23] = assay: Time course of Distribution of Radioactivity in Mice spleen after 3 mmol/kg dose of the Compound after 1 h; assay type: ADME, organism-based; details: in vivo; procedure, shortened: as §1
Mus musculus [24] = assay: Time course of Distribution of Radioactivity in Mice spleen after 3 mmol/kg dose of the Compound after 24 h; assay type: ADME, organism-based; details: in vivo; procedure, shortened: as §1
Mus musculus [25] = assay: Time course of Distribution of Radioactivity in Mice spleen after 3 mmol/kg dose of the Compound after 3 h; assay type: ADME, organism-based; details: in vivo; procedure, shortened: as §1
Mus musculus [26] = assay: Time course of Distribution of Radioactivity in Mice stomach after 3 mmol/kg dose of the Compound after 1 h; assay type: ADME, organism-based; details: in vivo; procedure, shortened: as §1
Mus musculus [27] = assay: Time course of Distribution of Radioactivity in Mice stomach after 3 mmol/kg dose of the Compound after 24 h; assay type: ADME, organism-based; details: in vivo; procedure, shortened: as §1
Mus musculus [28] = assay: Time course of Distribution of Radioactivity in Mice Liver after 3 mmol/kg dose of the Compound after 1 h; assay type: ADME, organism-based; details: in vivo; procedure, shortened: as §1
Mus musculus [29] = assay: Time course of Distribution of Radioactivity in Mice Urine after 3 mmol/kg dose of the Compound after 1 h; assay type: ADME, organism-based; details: in vivo; procedure, shortened: as §1
Mus musculus [30] = assay: Time course of Distribution of Radioactivity in Mice Urine after 3 mmol/kg dose of the Compound after 24 h; assay type: ADME, organism-based; details: in vivo; procedure, shortened: as §1
Mus musculus [31] = assay: Time course of Distribution of Radioactivity in Mice Urine after 3 mmol/kg dose of the Compound after 3 h; assay type: ADME, organism-based; details: in vivo; procedure, shortened: as §1
Mus musculus [32] = assay: Time course of Distribution of Radioactivity in Mice blood after 3 mmol/kg dose of the Compound after 1 h; assay type: ADME, organism-based; details: in vivo; procedure, shortened: as §1
Mus musculus [33] = assay: Time course of Distribution of Radioactivity in Mice blood after 3 mmol/kg dose of the Compound after 24 h; assay type: ADME, organism-based; details: in vivo; procedure, shortened: as §1
Mus musculus [34] = species: Mus musculus; assay: Analgesic activity determined in mice using the Bradykinin-induced Writhing test; assay type: functional
Procedure, shortened: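 Male CD1 mice (15–20 g), test drug given orally 15 min before bradykinin ip (4 μg in 0.2 mL sterile water), then a second bradykinin injection (0.2 μg/0.1 mL) 15 min later. Writhing was scored over the next 10 min, with control groups of 10 mice. ED50 was derived by log-probit analysis from at least five doses, with 95% limits.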

Mus musculus [35] = assay: (§2) Hepatotoxicity in Swiss-Webster Mice Caused by compound at 400 mg/kg (i.p.) dose; assay type: functional; details: route intraperitoneal
Procedure, shortened: (§3)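 Male Swiss-Webster mice (20 g), groups of 10, were given a single ip dose of drug in saline with no pretreatment. Survivors were decapitated at 24 h and counted. Plasma ALT was measured, and liver sections (formalin-fixed, paraffin, H&E) were scored for necrosis severity in survivors. Values are means ± SE.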

Mus musculus [36] = assay: (§4) Hepatotoxicity in Swiss-Webster Mice Caused by compound at 750 mg/kg (i.p.) dose; assay type: functional; details: route intraperitoneal; procedure, shortened: as §3
Mus musculus [37] = assay: Hepatotoxicity in Swiss-Webster Mice Caused by compound at 400 mg/kg (i.p.) dose; 8/10; assay type: functional; details: route intraperitoneal; procedure, shortened: as §3
Mus musculus [38] = assay: as §2; assay type: functional, organism-based; design: dose 400 mg/kg; procedure, shortened: as §3
Mus musculus [39] = assay: as §4; assay type: functional, organism-based; design: dose 750 mg/kg; procedure, shortened: as §3
Mus musculus [40] = assay: Hepatotoxicity in Swiss-Webster Mice Caused by compound at 750 mg/kg (i.p.) dose; 4/10; assay type: functional; details: route intraperitoneal; procedure, shortened: as §3
Mus musculus [41] = assay: Time course of Distribution of Radioactivity in Mice blood after 3 mmol/kg dose of the Compound after 3 h; assay type: ADME, organism-based; details: in vivo; procedure, shortened: as §1
Mus musculus [42] = assay: Time course of Distribution of Radioactivity in Mice stomach after 3 mmol/kg dose of the Compound after 3 h; assay type: ADME, organism-based; details: in vivo; procedure, shortened: as §1
Mus musculus [43] = assay: Time course of Distribution of Radioactivity in Mice Liver after 3 mmol/kg dose of the Compound after 24 h; assay type: ADME, organism-based; details: in vivo; procedure, shortened: as §1

Work on `CC(=O)Nc1ccc(O)cc1` [ACETAMINOPHEN] yielded an Administered dose (Mus musculus [1]) of 2.3%, an Administered dose (Mus musculus [2]) of 2% and an Administered dose (Mus musculus [3]) of 18.5%. The Administered dose (Mus musculus [4]) was 0.4%, the Radioactivity (Mus musculus [5]) was 0.73 nM equiv (mg of tissue)-1 and the Radioactivity (Mus musculus [6]) was 2.45 nM equiv (mg of tissue)-1. The Radioactivity (Mus musculus [7]) was 0.21 nM equiv (mg of tissue)-1, the Radioactivity (Mus musculus [8]) was 1.19 nM equiv (mg of tissue)-1 and the Administered dose (Mus musculus [9]) was 1.1%. The Administered dose (Mus musculus [10]) was 68.8%, the Radioactivity (Mus musculus [11]) was 1.22 nM equiv (mg of tissue)-1 and the Radioactivity (Mus musculus [12]) was 0.05 nM equiv (mg of tissue)-1. The Radioactivity (Mus musculus [13]) was 0.24 nM equiv (mg of tissue)-1, the Radioactivity (Mus musculus [14]) was 0.09 nM equiv mg-1 and the Radioactivity (Mus musculus [15]) was 15.3 nM equiv mg-1. The Radioactivity (Mus musculus [16]) was 1.52 nM equiv mg-1, the Radioactivity (Mus musculus [17]) was 0.92 nM equiv (mg of tissue)-1 and the Radioactivity (Mus musculus [18]) was 1.08 nM equiv (mg of tissue)-1. The Radioactivity (Mus musculus [19]) was 2.19 nM equiv (mg of tissue)-1, the Radioactivity (Mus musculus [20]) was 1.13 nM equiv (mg of tissue)-1 and the Radioactivity (Mus musculus [21]) was 0.11 nM equiv (mg of tissue)-1. The Radioactivity (Mus musculus [22]) was 0.2 nM equiv (mg of tissue)-1, the Radioactivity (Mus musculus [23]) was 1.55 nM equiv (mg of tissue)-1 and the Radioactivity (Mus musculus [24]) was 0.04 nM equiv (mg of tissue)-1. For the same molecule, the Radioactivity (Mus musculus [25]) was 0.29 nM equiv (mg of tissue)-1, the Radioactivity (Mus musculus [26]) was 1.13 nM equiv (mg of tissue)-1 and the Radioactivity (Mus musculus [27]) was 0.15 nM equiv (mg of tissue)-1. For the same molecule, the Radioactivity (Mus musculus [28]) was 2.89 nM equiv (mg of tissue)-1, the Radioactivity (Mus musculus [29]) was 12.4 nM equiv (ml of urine)-1 and the Radioactivity (Mus musculus [30]) was 6005 nM equiv (ml of urine)-1. The Radioactivity (Mus musculus [31]) was 3880 nM equiv (ml of urine)-1, the Radioactivity (Mus musculus [32]) was 1605 nM equiv (ml of blood)-1 and the Radioactivity (Mus musculus [33]) was 19.2 nM equiv (ml of blood)-1. For the same molecule, the ED50 (Mus musculus [34]) was 84.3 mg/kg, the “Hepatic necrosis in survivors” value (Mus musculus [35]) was 1.13 and the “Hepatic necrosis in survivors” value (Mus musculus [36]) was 3.25. For the same molecule, the “Survivors at 24 h” value (Mus musculus [37]) was 8, the Plasma ALT at 24 h (Mus musculus [38]) was 1550 mU ml-1 and the Plasma ALT at 24 h (Mus musculus [39]) was 4030 mU ml-1. For the same molecule, the “Survivors at 24 h” value (Mus musculus [40]) was 4, the Radioactivity (Mus musculus [41]) was 544 nM equiv (ml of blood)-1 and the Radioactivity (Mus musculus [42]) was 0.71 nM equiv (mg of tissue)-1. The Radioactivity (Mus musculus [43]) was 0.58 nM equiv (mg of tissue)-1.

— ChEMBL document CHEMBL1123436, “Comparative toxicities and analgesic activities of three monomethylated analogues of acetaminophen” (J Med Chem, 1986)
